The sample as a whole holds a higher share of hits than the screen did.
T cruzi repl = inhibitors of intracellular T. cruzi growth, primary screen, luminescence, NIH3T3 host cells; T. cruzi beta-gal in NIH3T3, 90 h; hit rate 1.4% among 300,000; AID 1885, 2009; inhibition, % (no concentration beside the values);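 active = mean inhibition across valid replicates above about 55%, limit read from the data; inconclusive = mean below that limit but half or more replicates reach it; inactive = mean below it, under half of replicates reach it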;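 also: signal also drops with host cell toxicity which is not excluded here; higher percent means less beta-gal luminescence so fewer parasites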
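System – NIH/3T3 host cells with β-galactosidase reporter T. cruzi · Doses – single 50 nL compound addition per well in DMSO · Reagent – 5000 T. cruzi trypomastigotes/well · Medium – Low-serum DMEM with 2% FBS · Timing – ≥90 h infection period, 3 h prior cell attachment · Evaluation – parasite load inhibition, % · Technique – GalScreen luminescence, 60 min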
PolyA inh = polyadenylation inhibitors in yeast reporter cells, primary screen, luminescence, S. cerevisiae; activity score, % at 12 µM; hit rate 0.02% among 300,000; S. cerevisiae SKY197-pL101 polyadenylation reporter, beta-gal luminescence; efflux-impaired pdr1/pdr3 knockout yeast; score 100 = 6 SD above DMSO;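 active = lowest replicate activity score at least 50, where 100 means six control SD above control mean; inconclusive = lowest score under 50 but half or more replicates reach 50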;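 also: yeast exposed to compound for 9 h at 30 °C; higher score means more reporter readthrough which indicates perturbed polyadenylation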
NALP1 inh = NALP1 inflammasome inhibitors in reconstituted yeast, colorimetric, S. cerevisiae, triplicate retest. S. cerevisiae NALP1/ASC/caspase-1 growth, X-gal OD620, 72 h. inhibition, % at 10 µM. hit rate 0.61% among 280,000. AID 2071, 2009; in the data active = inhibition mostly above about 24%, no sharp cut-off; inactive = mostly below about 32%
Lmaj promast = Leishmania major promastigote growth inhibition, primary screen. Leishmania major promastigotes, resazurin fluorescence viability. inhibition, % at 10 µM. hit rate 9% among 200,000. AID 1063, 2008;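 also: promastigotes grown with compound for 44 hours at 28 °C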
Calb FLC = C. albicans growth inhibition with fluconazole, primary screen, CaCi-2 strain, Alamar Blue fluorescence; C. albicans CaCi-2 + fluconazole, 48 h; growth inhibition, % (concentration not given with the values); hit rate 0.57% among 300,000; AID 1979, 2009;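 active = growth inhibition above about 58% in most replicates, limit read from the data, passing the limit was not always enough; inconclusive = exactly half the replicates above a set limit; inactive = most replicates below a set limit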;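 also: all wells also contain fluconazole at 8 µg/ml as a sub-toxic cotreatment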
NLRP3 yeast inh = NALP3 inflammasome inhibitors in reconstituted yeast, primary screen, luminescence, uHTS. hit rate 0.39% among 330,000. inhibition, % at 10 µM. Yeast reconstituted NLRP3/ASC/caspase-1, beta-gal luminescence, 24 h;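 active = inhibition of 50% or more; inactive = inhibition below 50%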
NALP3 confirm = NALP3 inhibitors retested in yeast, confirmation, luminescence, single concentration | yeast expressing human NALP3 | inhibition, % at 10 µM | shares compounds with NLRP3 yeast inh | AID 435006, 2010 | hit rate 81% among 1,300; in the data active = inhibition above about 48%
Casp1 ASC ctr = CASP1-PYCARD signaling inhibition in yeast, confirmatory test, counterassay for NLRP3 inhibitor program, one-dose; shares compounds with NLRP3 yeast inh; yeast expressing Caspase-1-ASC, luminescence counter screen; inhibition, % at 10 µM; hit rate 66% among 1,000
NALP3 retest = NALP3 inhibitors in yeast, repeat test, confirmation, luminescence, single concentration, retest; shares compounds with NLRP3 yeast inh; yeast expressing human NALP3, luminescence read-out; inhibition, % at 10 µM; hit rate 53% among 1,000
Large screens that a line does not name were inactive (follow-up assays come after a bar, where shown). Rule as the data show it, unless noted: active = inhibition above about 50%; inactive = the rest.

CC1(C)CC(=O)c2sc(NC(=O)c3ccccc3)nc2C1	none
CCc1cccc2c(-c3csc(=NC)n3C)c[nH]c12	none
COc1ccc(C(=O)/C=C2/C(=O)Nc3ccccc32)cc1	none (no result: Lmaj promast)
CCN(CC)S(=O)(=O)c1cc(C)c(C)cc1Br	NLRP3 yeast inh 58 | NALP3 confirm 54 | Casp1 ASC ctr 53 | NALP3 retest inactive
Clc1nnc(N/N=C/c2ccccc2)c2ccccc12	NLRP3 yeast inh 60 | NALP3 confirm 71 | Casp1 ASC ctr inactive | NALP3 retest inactive
Cc1[nH]cnc1CSCCN	NLRP3 yeast inh 57.6 | NALP3 confirm 69.4 | Casp1 ASC ctr 53.6 | NALP3 retest 65.2
O=C(O)c1ccc(-c2nc(-c3ccccc3)cs2)cc1	Calb FLC inconclusive
CC(C)(C)c1ccc(C(=O)NNc2ccc(F)cc2F)cc1	Calb FLC 87, NLRP3 yeast inh 53 (no result: T cruzi repl, NALP1 inh, Lmaj promast) | NALP3 confirm inactive
COc1ccc2[nH]c3c(C)c4ccncc4c(C)c3c2c1	T cruzi repl 58, NALP1 inh 55, Calb FLC 105, NLRP3 yeast inh 89 (no result: Lmaj promast) | NALP3 confirm 96 | Casp1 ASC ctr 99 | NALP3 retest 91
COc1ccc(NC(=O)CCl)cn1	none (no result: NALP1 inh, Lmaj promast)
Cn1c(=O)c(C(=O)CN2CCCCC2)c(N)n(Cc2ccccc2)c1=O	none (no result: NALP1 inh, Lmaj promast)
Cc1ccc(-c2nc3ccccc3[nH]2)cc1NC(=O)c1ccc2c(c1)OCO2	NLRP3 yeast inh 59.8 | NALP3 confirm 59.3 | Casp1 ASC ctr 55.8 | NALP3 retest 59.0
COc1ccc(C(=O)CSc2nnc(CNc3ccc(C)cc3C)n2Cc2ccco2)cc1	none
CC12CC3(C)CC(C)(C1)CC(NC(=O)N1CCCC1)(C2)C3	NLRP3 yeast inh 94 | NALP3 confirm 49 | Casp1 ASC ctr 98 | NALP3 retest 99
CC1=C(C(=O)OCc2ccccc2)C(c2cccnc2)n2ncnc2N1 (stereo unspecified)	none
CCCCCOc1ccc(CSc2n[nH]c(C)n2)cc1	NLRP3 yeast inh 64 | NALP3 confirm 75 | Casp1 ASC ctr 70 | NALP3 retest 82
O=C(COc1ccc(Br)cc1Br)NC1CCCC1	NLRP3 yeast inh 62 | NALP3 confirm 56 | Casp1 ASC ctr 53 | NALP3 retest inactive
Cc1ccc(NC(=O)c2csc(-c3ccccc3)c2C)cc1	none (no result: T cruzi repl, PolyA inh, Calb FLC, NLRP3 yeast inh)
CN(C)c1cc2c(c(N(C)C)c1)C(=O)c1ccccc1C2=O	NLRP3 yeast inh 52 | NALP3 confirm inactive | Casp1 ASC ctr 51 | NALP3 retest inactive
NCCC(=O)NCCc1cnc[nH]1	NLRP3 yeast inh 66 (no result: T cruzi repl, PolyA inh, NALP1 inh, Lmaj promast, Calb FLC) | NALP3 confirm 76 | Casp1 ASC ctr 63 | NALP3 retest 72
COc1cccc2c1C(=O)c1c(O)c3c(c(O)c1C2=O)C[C@@](O)(C(=O)CO)C[C@@H]3O[C@H]1C[C@H](N)[C@H](O)[C@H](C)O1	Lmaj promast 100, NLRP3 yeast inh 65 (no result: Calb FLC) | NALP3 confirm 69 | Casp1 ASC ctr 75 | NALP3 retest 66
Cc1ccccc1C(=O)O/N=C/c1c(N2CCOCC2)n(C)c2ccccc12	Lmaj promast 99.6, Calb FLC 107.2, NLRP3 yeast inh 66.1 | NALP3 confirm 82.7 | Casp1 ASC ctr 91.8 | NALP3 retest 78.8
CN(C)c1ccc(/C=C(\C#N)c2ccccn2)cc1	NLRP3 yeast inh 51.2 | NALP3 confirm inactive
CCOC(=O)c1c(C)n(C)c2ccc(OC)c(NC(=O)CCN3CCC(Cc4ccccc4)CC3)c12	none (no result: Lmaj promast)
Fc1ccc(CSc2ncnc3c2oc2ccccc23)cc1	none (no result: T cruzi repl, PolyA inh, Calb FLC, NLRP3 yeast inh)

Screening data (PubChem)
